Screening data deposited in PubChem by several laboratories.
CRFR2-BP antag = CRF-BP/CRF-R2 complex antagonism | inhibition, % at 11.8 µM | HEK293 CRF-R2/CRF-BP, CRF-induced calcium fluorescence | 350,000 compounds, 0.59% hits;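 active = inhibition of the ligand-induced calcium signal above about 50% at the single tested concentration, limit read from the data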
CRFR2-BP ag = agonists of human CRF-binding protein/CRF-R2 receptor complex. HEK293 CRF-R2/CRF-BP, calcium dye fluorescence (FLIPR); percent of saturating CRF peptide response. activation, % at 13.2 µM. 350,000 compounds, 0.46% hits. AID 588473;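 active = activation of at least 50%, plus an integration ratio under a set limit after plate pattern correction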;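 note: plate controls were neutral control wells without compound for no effect and CRF at EC100 for full effect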
Tn7 DDE FP = disrupts Tn7 cyclic peptide binding to fibrin D-Dimer-E complex. P02675. FP displacement of FITC-Tn7 peptide from fibrin DD(E); 0% = median of compound wells per plate. inhibition, % at 8.3 µM. 370,000 compounds, 0.13% hits. AID 720508;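 active = inhibition above the mean of compounds falling within the control limits plus 3 SD of them, cut at about 14% in these data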;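 note: 0% = plate median of compound wells and 100% = 10 µM Aha-Tn7 peptide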
Target sequence (P02675 whole entry, looked up): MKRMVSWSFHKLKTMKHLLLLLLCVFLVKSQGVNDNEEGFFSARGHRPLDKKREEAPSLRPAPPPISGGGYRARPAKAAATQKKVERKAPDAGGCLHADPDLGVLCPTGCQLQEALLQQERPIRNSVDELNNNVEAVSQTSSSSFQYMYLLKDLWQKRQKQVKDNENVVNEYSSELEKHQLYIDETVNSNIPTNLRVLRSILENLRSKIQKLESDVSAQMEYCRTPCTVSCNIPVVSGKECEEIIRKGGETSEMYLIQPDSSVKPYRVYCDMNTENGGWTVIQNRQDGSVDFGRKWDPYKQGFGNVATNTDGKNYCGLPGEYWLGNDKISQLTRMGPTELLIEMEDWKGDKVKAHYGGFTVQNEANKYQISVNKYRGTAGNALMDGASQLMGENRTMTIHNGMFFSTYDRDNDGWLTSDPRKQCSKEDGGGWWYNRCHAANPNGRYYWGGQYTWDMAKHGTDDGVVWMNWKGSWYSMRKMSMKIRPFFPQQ
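assay system = human clot-derived fibrin DD(E) complex | quantity = Fibrin-DD(E) at 2 µM final | timing = 10 min preincubation, 3 h with tracer, room temperature | signal = fluorescence polarization | measure = percent inhibition | benchmarks = high control wells with 10 µM unlabelled Aha-Tn7 peptide (full inhibition) | replicates = singlicate testing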
DDE Tn6 FP inh = DD(E)-Tn6 binding inhibition, primary FP screen | P02675 | Fibrin DD(E) TRITC-Tn6 fluorescence polarization displacement | inhibition, % at 8.3 µM | 370,000 compounds, 0.21% hits | AID 720509;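 active = inhibition above a per-campaign cutoff: mean of compounds within control limits plus 3 SD, cut at about 15% in these data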;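 note: 0% = median of all compound wells on the plate and 100% = blocking peptide control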
* marks the source's active call; other numbers are inactive results; . = no result given. Hits are enriched below; roughly 1.3% of the tested compounds scored in any of these assays.

SMILES | CRFR2-BP antag | CRFR2-BP ag | Tn7 DDE FP | DDE Tn6 FP inh
C=CCOn1c(C)c(C(C)=O)c2c3nonc3ccc21 | -1 | -2 | -2 | -6
COc1ccccc1OCC(=O)NNC(=O)c1cnccn1 | 56* | -3 | -5 | 2
O=C(CSc1nnc(-c2ccco2)n1Cc1ccco1)c1ccc([N+](=O)[O-])cc1 | . | . | -5 | -3
Cc1ccccc1/C=C/C(=O)N1CCOCC1 | 6 | -1 | -7 | 2
CC(=O)c1ccc(NC(=O)c2ccc(S(=O)(=O)N3CCCC3)cc2)cc1 | 21 | 4 | -5 | -3
N#CC1=C(N)OC2=C(CC/C2=C\c2ccccc2Cl)C1c1ccccc1Cl (stereo not given) | -86 | 91* | 1 | -3
O=C1C(Cl)=C(Nc2ccc(O)cc2)C(=O)c2ccccc21 | 86* | -4 | -1 | 5
COc1ccc(C(=O)NNC(=S)NC(=O)c2ccc(Cl)cc2)cc1 | 2 | 117* | -2 | 11
C[C@@H]1CN([C@@H](C)CO)C(=O)c2cccc(NC(=O)Nc3cccc4ccccc34)c2O[C@H]1CN(C)S(=O)(=O)c1ccc2c(c1)OCCO2 | . | . | -1 | -4
CC1(C)C(=O)OC(c2cccn2-c2ccc([N+](=O)[O-])cc2)C2(CCCCC2)C1=O (stereo not given) | -336 | 263* | -3 | 4
Cc1nc2ccccc2n1CC(O)COC1CCCCC1 (stereo not given) | 53* | -2 | . | .
COC1=C(Nc2ccc(O)cc2)C(=O)c2ccccc2C1=O | 31 | -1 | 0 | 4
CN1/C(=C/C=N/n2cnnc2)C(C)(C)c2ccccc21 | 0 | -1 | -5 | 3
C=CCn1cnc2c(c1=O)c1nc3ccccc3nc1n2/N=C/c1cccc(OC)c1OC | 54* | 0 | -5 | -5
CCC1(C)Cc2c(sc(NC(=S)NC(=O)c3ccccc3)c2C#N)CO1 (stereo not given) | -63 | 1 | 3 | -5
C[C@H]1[C@@H](OC(=O)NC2CCCCC2)CC[C@@]23CCCN2C(=O)CCC[C@@H]13 | . | . | -11 | 3
COC(=O)c1cc(C2(c3c[nH]c4ccccc34)CCN(C(=O)OC(C)(C)C)CC2)n2ccccc12 | . | . | 8 | 3
CCOC(=O)N1CCN(C(=O)C[C@H]2C[C@@]3(C(=O)OC)C(=C[C@H](C4CCCC4)O[C@@H]3C)N(CCc3ccc(OC)c(OC)c3)C2=O)CC1 | . | . | 1 | 2
CCCCCCc1cc2cc(C(=O)NC)c(=N)oc2cc1O | -306 | 286* | 2 | 1
CCOC(=O)CSc1nc(N2CCOCC2)c2c(c1C#N)CC(C)(C)N(C)C2 | -112 | 196* | 2 | 0
Cc1ccc(S(=O)(=O)/N=C2/NC(=O)/C(=C\c3cc(Br)cc(Br)c3O)S2)cc1 | -77 | 77* | . | .
COc1ccccc1Nc1nc(N)nc(CSC(=S)N2CC(C)CC(C)C2)n1 (stereo not given) | 53* | 0 | -7 | -3
CCCCCCCCCCCC(=O)NC(Cc1ccc(OC)c([N+](=O)[O-])c1)C(=O)O (stereo not given) | 55* | 2 | 3 | 7
C[C@@H]1CCN(C2CC2)S(=O)(=O)c2ccc(N3CC[C@H](N(C)C)C3)cc2O1 | . | . | -3 | -2
CCOc1ccccc1NC(=O)CNC(=O)Cc1ccccc1 | 52* | 0 | -3 | -1
SMILES | CRFR2-BP antag | CRFR2-BP ag | Tn7 DDE FP | DDE Tn6 FP inh
CCCC12CN(C(=O)c3ccc([N+](=O)[O-])cc3)CC(C)(CN(C(=O)c3ccc([N+](=O)[O-])cc3)C1)C2=O | 126* | -1 | -1 | 4
CC(=O)CC[C@H]1CC[C@]2(CCCN(C(=O)C(C)(C)C)C2)O1 | . | . | 0 | 0
Cc1ccccc1OCCC(=O)Nc1cc(S(=O)(=O)N2CCCCC2)ccc1N1CCN(C)CC1 | -37 | 68* | -1 | 0
CC(/C=C/c1ccccc1)=N/NC(=O)CNC(=O)c1ccc2c(c1)OCO2 | 72* | 0 | -4 | 2
Cc1nc2ccccc2c(=O)n1CCc1ccccc1 | -11 | -6 | -3 | 2
O=C(CCc1ccccc1)N[C@H]1[C@H](O)CCC[C@]12C(=O)N(Cc1ccccc1)c1ccccc12 | . | . | -3 | 0
Cn1c(CNc2ccccc2F)nc2ccccc21 | . | . | 3 | 0
Cc1cccc(C)c1NC(=O)Cn1nnc(-c2ccncc2)n1 | . | . | 6 | 10
Cc1nn(-c2ccccc2)c(N)c1Sc1ccc([N+](=O)[O-])cc1 | 58* | -1 | -6 | 0
O=c1[nH]c2cc3c(cc2cc1C(c1nnnn1C1CCCCC1)N1CCSCC1)OCCO3 (stereo not given) | -80 | 54* | 1 | -18
NS(=O)(=O)c1ccc(NC(=S)Nc2ccc(F)c(F)c2)cc1 | 69* | 7 | -4 | 8
COc1ccc(NC(=O)NC(C)c2ccc3c(c2)OCO3)c(OC)c1 (stereo not given) | 63* | -4 | -5 | -6
CC1=CC(c2ccccc2)n2nc(NS(=O)(=O)c3ccc(C)cc3)nc2N1 (stereo not given) | -7 | 0 | 11 | -1
CCN1C(=O)/C(=C\C=C\c2ccccc2[N+](=O)[O-])SC1=S | 69* | -1 | -8 | 3
O=C1N/C(=N\S(=O)(=O)Cc2ccccc2)S/C1=C/c1cc([N+](=O)[O-])ccc1O | -132 | 104* | -8 | 4
Fc1cccc(F)c1Cn1ccc2ccc(-c3ccc4ccn(Cc5c(F)cccc5F)c4c3)cc21 | . | . | 2 | -4
CC1CCN(C(=S)SCc2nc(N)nc(Nc3ccccc3)n2)CC1 | -17 | -5 | 5 | 6
CCOC(=O)/C(=C/c1ccc(N2CCC(c3ccccc3)=N2)cc1)C(C)=O | -307 | 254* | . | .
CC(=O)c1cc(-c2cccc(C(C)C)c2)c(=O)n2c1CCC2 | . | . | 4 | 5
FC(F)(F)c1cnc(NNC(=S)Nc2ccccc2Cl)c(Cl)c1 | 19 | 89* | 4 | -19
COc1cc2cc(C(c3nnnn3C3CCCC3)N3CCCCC3)c(=O)[nH]c2cc1OC (stereo not given) | -3 | 0 | -7 | -3
O=C(c1cc(Br)cc(Br)c1)N1CCC(Oc2cccnc2)CC1 | . | . | 0 | -4
CC(C)(CNC(=O)c1ccc(NS(=O)(=O)c2ccc(Br)cc2)cc1)N1CCOCC1 | 1 | 1 | 0 | 0
CCN(CC)S(=O)(=O)c1cc(OC)c(Cl)cc1Cl | 7 | -1 | -7 | 3
Nc1[nH]c(C(=O)c2ccccc2)c(-c2cccnc2)c1C(=O)NCCc1c[nH]c2ccccc12 | . | . | 1 | 0
Cn1c2ccccc2c(=O)c2c(=O)n(C3CCCCCC3)c(C3CCCCC3)nc21 | -30 | 127* | 2 | -1
C[C@@H]1COc2cccc(N3CCSCC3)c2S(=O)(=O)N1C | . | . | -5 | 3
CCOC(=O)/C=c1\s/c(=C\c2c(OC)ccc3ccccc23)c(=O)n1CC(=O)NCC1CCCO1 (stereo not given) | -23 | 1 | 4 | 5
